Results gathered from unrelated publications.
Compare with care: the assays were run in different laboratories.
Target: Membrane-associated tyrosine- and threonine-specific cdc2-inhibitory kinase (PKMYT1, Homo sapiens, UniProt Q99640)
Sequence (Q99640 1-499, as in one of the studies): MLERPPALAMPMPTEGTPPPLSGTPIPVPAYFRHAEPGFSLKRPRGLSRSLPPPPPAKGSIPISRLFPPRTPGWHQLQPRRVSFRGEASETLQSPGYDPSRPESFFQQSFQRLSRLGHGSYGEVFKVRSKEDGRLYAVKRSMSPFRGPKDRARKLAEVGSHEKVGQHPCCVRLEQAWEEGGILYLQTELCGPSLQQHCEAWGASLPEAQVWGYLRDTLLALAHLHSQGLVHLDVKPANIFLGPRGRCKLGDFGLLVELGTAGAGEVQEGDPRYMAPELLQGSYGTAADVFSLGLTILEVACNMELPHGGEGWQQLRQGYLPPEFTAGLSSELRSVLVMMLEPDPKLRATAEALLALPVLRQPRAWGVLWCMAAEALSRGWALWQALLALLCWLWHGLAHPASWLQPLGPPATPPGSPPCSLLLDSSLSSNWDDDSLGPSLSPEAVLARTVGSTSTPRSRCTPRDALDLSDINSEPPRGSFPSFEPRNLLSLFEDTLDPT

| SMILES | observed | technique | tested at | remaining binding [%] |
| --- | --- | --- | --- | --- |
| Nc1ncc2c(n1)-c1c([nH]c3ccc(C#CC4CC4)cc13)CCCC2 | binding | competition with immobilised ligand | 1 µM | 98 |
| Cc1cnn2ncc(-c3ccnc(N(C)C)n3)c2c1 | binding |  | 1 µM | 100 |
| COc1cnc(Nc2cccc(S(N)(=O)=O)c2)nc1N1CCN(c2ccccc2)C(=O)C1 | binding | competition with immobilised ligand | 1 µM | 86 |
| O=C(c1ccc(Nc2ncc(Cl)c(-c3cc4ccccc4s3)n2)cc1)N1CCC(N2CCCC2)CC1 | binding | competition with immobilised ligand | 1 µM | 87 |
| N[C@H]1CCN(c2nccc(-c3cnn4ncccc34)n2)C1 | binding |  | 1 µM | 91 |
| CCC(=O)N[C@@H]1CC[C@H](C(=O)N(C)c2ccc(-c3nc4ccccc4o3)cc2)C1 | cell-free assay | competition with immobilised ligand | 1 µM | 100 |
| CNC(=O)[C@@H]1CC[C@@H](n2c(-c3ccc4cnccc4c3)nc3ccc(C(=O)NCc4cccc(C(N)=O)c4)cc32)C1 | binding | competition with immobilised ligand | 1 µM | 100 |
| COc1cc(-c2cn(C3CCc4c(F)cccc4N(CC(F)(F)F)C3=O)nn2)ccc1-n1cnc(C)c1 (centres unmarked) | cell-free assay | competition with immobilised ligand | 1 µM | 100 |
| F[C@@H]1CCN(c2nccc(-c3cnn4ncccc34)n2)C1 | binding |  | 1 µM | 100 |
| CCN1CCN(Cc2ccc(C(=O)Nc3ccc(C)c(Oc4ccc5c(c4)CC(=O)N5)c3)cc2C(F)(F)F)CC1 | binding | competition with immobilised ligand | 1 µM | 70 |
| O=C1CCc2cc(Nc3cc(OC4CCOCC4)c([N+](=O)[O-])cc3Cl)ccc2N1 | cell-free assay | competition with immobilised ligand | 1 µM | 79 |
| CN(c1nccc(-c2cnn3ncccc23)n1)C1CC1 | binding |  | 1 µM | 88 |
| O=C(c1ccc(Nc2nccc(-c3cc4ccccc4s3)n2)cc1)N1CCC(N2CCCC2)CC1 | binding | competition with immobilised ligand | 1 µM | 70 |
| CCOC(=O)c1cc2cc(-c3cc(C(=O)NCc4ccc(C(=O)O)cc4)nn3C)ccc2[nH]1 | cell-free assay | competition with immobilised ligand | 0.1 µM | 100 |
| O=C(NCCCN1CCOCC1)c1ccc(Nc2ncc(Cl)c(-c3ccc(Cl)s3)n2)cc1 | binding | competition with immobilised ligand | 1 µM | 100 |
| CC1CCCN1c1nccc(-c2cnn3ncccc23)n1 (centres unmarked) | binding |  | 1 µM | 97 |
| CS(=O)(=O)N1CCCC(NC(=O)[C@H](CCC2CCCCC2)NC(=O)c2ccc(CNC(=O)c3cnc4ccccn34)cc2)C1 (some centres unmarked) | cell-free assay | competition with immobilised ligand | 0.1 µM | 100 |
| C[C@H]1CCN(c2nccc(-c3cnn4ncccc34)n2)C1 | binding |  | 1 µM | 100 |
| COc1cc(-c2cn(C3CCc4ccccc4N(CC(F)(F)F)C3=O)nn2)ccc1-n1ccc(C)n1 (centres unmarked) | cell-free assay | competition with immobilised ligand | 1 µM | 100 |
| O=C(NCC1CCOCC1)c1n[nH]cc1NC(=O)c1c(F)cccc1F | binding | competition with immobilised ligand | 1 µM | 72 |
